The list is not random: actives were taken first. Their share in the collection is about 3.7%.
KCNQ1 act: human KCNQ1 channel potentiation or activation | CHO-K1 KCNQ1, thallium flux FluxOR fluorescence; stronger effect = higher value | 0.35% of 310,000 active | P51787 | B-score at 10 µM | AID 2648;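 active = fluorescence ratio B-score, a plate-corrected score, at least three library SD, with initial intensity B-score within 5 SD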
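Test system: CHO-K1 cells stably expressing KCNQ1 / Medium: assay buffer / Also added: depolarizing K+/Tl+ stimulus, K2SO4 and Tl2SO4 each 12.5 mM in 5x stock / Incubation: 90 min dye loading and 20 min compound exposure, both at room temperature / Signal: thallium influx via FluxOR fluorescence, kinetic imaging / Evaluation: B score of baseline-normalized fluorescence ratio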
KCNK9 inh: blocks the human KCNK9 two-pore domain potassium channel; Q9NPC2; HEK293 KCNK9, FluxOR thallium flux fluorescence; stronger effect = lower value; B-score at 10 µM; 1.2% of 310,000 active; AID 488922;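 active = ratio B-score over 3 SD below the library mean, with starting fluorescence within 5 SD of its mean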;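 note: negative B-score means less thallium flux so channel inhibition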
KCNQ1 block: blocks the human KCNQ1 potassium channel. CHO-K1 KCNQ1, FluxOR thallium flux fluorescence; stronger effect = higher value. 1.3% of 310,000 active. B-score at 10 µM. P51787. AID 2642;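 active = compounds whose thallium flux B-score, printed positive for inhibition, exceeds three library SD while starting fluorescence stays within three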;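 note: channel opened by potassium depolarization with thallium stimulus after 20 min compound exposure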
hERG protect: shields human hERG channel from block by proarrhythmic agents; CHO-hERG, FluxOR thallium flux, dofetilide IC70 present; 0.51% of 310,000 active; activation (rescue from dofetilide block), less the hit threshold, % at 10 µM; Q12809;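 active = activation above the mean of controls blocked by dofetilide plus 5 SD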;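 note: thallium influx through hERG after potassium depolarization seen as dye fluorescence rise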
Target sequence (Q12809 whole entry, looked up): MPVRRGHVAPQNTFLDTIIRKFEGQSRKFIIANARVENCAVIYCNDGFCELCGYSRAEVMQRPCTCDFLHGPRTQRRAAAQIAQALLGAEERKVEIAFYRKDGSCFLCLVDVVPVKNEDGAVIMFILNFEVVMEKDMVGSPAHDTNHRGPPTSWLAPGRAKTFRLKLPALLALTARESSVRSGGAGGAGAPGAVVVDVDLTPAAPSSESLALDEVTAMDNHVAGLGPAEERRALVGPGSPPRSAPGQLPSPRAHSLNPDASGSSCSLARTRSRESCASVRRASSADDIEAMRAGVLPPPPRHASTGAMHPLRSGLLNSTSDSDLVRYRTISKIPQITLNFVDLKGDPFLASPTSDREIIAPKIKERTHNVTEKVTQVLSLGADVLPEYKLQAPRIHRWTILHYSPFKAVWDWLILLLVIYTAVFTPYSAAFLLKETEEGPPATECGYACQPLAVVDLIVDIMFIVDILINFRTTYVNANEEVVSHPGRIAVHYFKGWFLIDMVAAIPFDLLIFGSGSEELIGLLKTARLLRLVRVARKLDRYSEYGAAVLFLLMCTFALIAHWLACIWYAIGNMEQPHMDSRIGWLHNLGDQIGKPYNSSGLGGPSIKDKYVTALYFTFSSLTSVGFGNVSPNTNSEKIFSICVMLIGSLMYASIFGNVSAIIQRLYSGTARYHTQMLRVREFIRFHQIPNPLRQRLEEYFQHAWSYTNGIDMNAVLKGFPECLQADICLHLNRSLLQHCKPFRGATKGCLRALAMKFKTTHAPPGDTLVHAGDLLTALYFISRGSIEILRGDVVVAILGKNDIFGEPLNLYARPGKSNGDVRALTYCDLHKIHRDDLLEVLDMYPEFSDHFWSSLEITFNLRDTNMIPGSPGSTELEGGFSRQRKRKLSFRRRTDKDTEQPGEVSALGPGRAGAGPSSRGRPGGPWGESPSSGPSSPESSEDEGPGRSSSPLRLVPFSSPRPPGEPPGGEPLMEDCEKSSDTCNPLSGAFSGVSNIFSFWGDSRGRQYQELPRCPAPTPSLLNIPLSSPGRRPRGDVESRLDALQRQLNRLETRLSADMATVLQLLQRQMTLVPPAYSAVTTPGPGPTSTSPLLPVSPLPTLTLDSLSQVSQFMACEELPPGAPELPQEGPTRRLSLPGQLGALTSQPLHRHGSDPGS
Kir21 block: inhibitors of mouse Kir2.1 inward-rectifier potassium channel | 0.85% of 310,000 active | B-score at 10 µM | HEK293-Kir2.1, FluxOR thallium flux fluorescence; stronger effect = lower value;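 active = fluorescence ratio B-score at or below minus 3 SD of library scores, with starting-brightness B-score within 2 SD, cut at about -4.2 in these data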;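 note: channel flux triggered by added potassium and thallium sulfate stimulus; B-score of peak minus minimum fluorescence over baseline after thallium stimulus; more negative B-score means stronger Kir2.1 block with less thallium influx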
KCNK3 inh: human KCNK3 channel inhibition, primary screen; 0.84% of 340,000 active; B-score at 10 µM; AID 602410; CHO-KCNK3 thallium flux, FluxOR fluorescence; stronger effect = lower value;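 active = B-score under library mean minus 4 SD, starting fluorescence ratio at most library mean plus 5 SD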;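 note: more negative B-score means stronger inhibition of thallium flux through KCNK3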
KCNK9 block conf: human KCNK9 inhibitor confirmation; AID 492992; 43% of 4,900 active; HEK293 KCNK9 cells, FluxOR thallium flux fluorescence; shares compounds with KCNK9 inh; inhibition, % at 10 µM;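 active = thallium signal inhibited by more than 5 SD of the compound-free buffer control wells, on both duplicate plates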;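 note: 0% = assay buffer control wells without compound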
Kir21 sel: selectivity of KCNK9 modulators against mouse Kir2.1; 4% of 4,900 active; inhibition, % at 10 µM; Kir2.1 cells, FluxOR thallium flux fluorescence; shares compounds with KCNK9 inh;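 active = thallium signal drop more than 5 SD beyond the mean of the no-compound control wells, seen in both duplicate plates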;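 note: signal is fluorescence rise after thallium addition divided by baseline fluorescence; plate controls were assay buffer only for no effect and full block by chlorpromazine control for full effect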
HEK293 Tl ctr: second check of KCNK9 modulator effects in non-induced HEK293 cells; FluxOR thallium flux; inhibition, % at 10 µM; shares compounds with KCNK9 inh; AID 492997; 40% of 4,900 active;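 active = thallium signal drop beyond 5 SD of the untreated control mean, on both duplicate plates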;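 note: plate controls were buffer only IC0 wells for no effect and SID17386958 at its maximal inhibitory level for full effect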
* = called active by the depositor.

Cc1cccc2nc(-c3ccccc3)nc(N[C@@H](CO)c3ccccc3)c12 was read as KCNQ1 act inactive, KCNK9 inh -8.33*, KCNQ1 block inactive, hERG protect -12.3, Kir21 block -0.53, KCNK3 inh inactive, KCNK9 block conf 50.0%*, Kir21 sel inactive and HEK293 Tl ctr 43.5%*.
CCOC(=O)c1c(C)[nH]c(C)c1C(=O)CSc1nc2ccccc2c(=O)n1-c1ccccc1C was read as KCNQ1 act inactive, KCNK9 inh -9.63*, KCNQ1 block inactive, hERG protect -12.0, Kir21 block 0.63, KCNK3 inh inactive, KCNK9 block conf 32.0%*, Kir21 sel inactive and HEK293 Tl ctr 34.0%*.
`CC1CCN(C(=S)c2cn(Cc3ccc(F)cc3)c3ccccc23)CC1` gave KCNQ1 act inactive, KCNK9 inh -11*, KCNQ1 block inactive, hERG protect -4.8, Kir21 block 0.07, KCNK3 inh inactive, KCNK9 block conf 44.0%*, Kir21 sel inactive and HEK293 Tl ctr 38.0%*.
For CCn1c(C)c(C(C)=O)c(N2CCN(c3ccccc3)CC2)nc1=S the results were KCNQ1 act inactive, KCNK9 inh inactive, KCNQ1 block inactive, hERG protect -8.3, Kir21 block -0.88 and KCNK3 inh inactive.
Screening CCOc1ccc2cc(/C=C/C(=O)c3ccco3)c(Cl)nc2c1 returned KCNQ1 act inactive, KCNK9 inh -12.2*, KCNQ1 block inactive, hERG protect -7.8, Kir21 block -0.03, KCNK3 inh -9.65*, KCNK9 block conf inactive, Kir21 sel inactive and HEK293 Tl ctr 33.0%*.
Screening CCOc1cc(CNc2ccc3c(c2)OCCO3)cc(Br)c1OC returned KCNQ1 act inactive, KCNK9 inh inactive, KCNQ1 block inactive, hERG protect -7.7, Kir21 block -1.16, KCNK3 inh inactive, KCNK9 block conf inactive, Kir21 sel inactive and HEK293 Tl ctr inactive.
For CCc1ccc(N2CN(Cc3ccco3)CNC2=S)cc1 the results were KCNQ1 act inactive, KCNK9 inh inactive, KCNQ1 block inactive, hERG protect -5.4, Kir21 block -0.24 and KCNK3 inh inactive.
Screening O=S(=O)(c1cccc(Br)c1)N1CCN(CCc2ccccc2)CC1 returned KCNQ1 act inactive, KCNK9 inh inactive, KCNQ1 block inactive, hERG protect -12.0, Kir21 block 0.38, KCNK3 inh inactive, KCNK9 block conf inactive, Kir21 sel inactive and HEK293 Tl ctr inactive.
Screening COc1ccccc1N1CCN(S(=O)(=O)c2c(C(=O)N3CCOCC3)c(C)n(C)c2C)CC1 returned KCNQ1 act inactive, KCNK9 inh inactive, KCNQ1 block inactive, hERG protect -8.6, Kir21 block 0.9 and KCNK3 inh inactive.
For COc1ccc(-c2cn(-c3ccc(C)cc3)c(=O)n2CC(=O)Nc2ccc(OC)cc2OC)cc1 the results were KCNQ1 act inactive, KCNK9 inh inactive, KCNQ1 block inactive, hERG protect -12.9, Kir21 block -0.03, KCNK3 inh inactive, KCNK9 block conf inactive, Kir21 sel inactive and HEK293 Tl ctr inactive.
For C=CCN(CC=C)CCOc1cc(C)ccc1[N+](=O)[O-] the results were KCNQ1 act inactive, KCNK9 inh inactive, KCNQ1 block inactive, hERG protect -8.0, Kir21 block 0.51, KCNK3 inh inactive, KCNK9 block conf inactive, Kir21 sel inactive and HEK293 Tl ctr inactive.
Screening COc1cccc(CSc2nnc(C(F)(F)F)n2Cc2ccc(F)cc2)c1 returned KCNQ1 act inactive, KCNK9 inh inactive, KCNQ1 block inactive, hERG protect -10.4, Kir21 block -3.97 and KCNK3 inh inactive.
`COc1ccc(CN(C)C(C)C(=O)Nc2ccc(S(=O)(=O)N3CCCCC3)cc2)c(OC)c1` (stereo unspecified) gave KCNK3 inh inactive.
For COc1ccccc1OCc1nc(C#N)c(N2CC(C)CC(C)C2)o1 (stereo unspecified) the results were KCNQ1 act inactive, KCNK9 inh inactive, KCNQ1 block inactive, hERG protect -6.5, Kir21 block -0.52, KCNK3 inh inactive, KCNK9 block conf inactive, Kir21 sel inactive and HEK293 Tl ctr inactive.
For Cn1c(SCc2nc3ccccc3c(=O)[nH]2)nc2ccccc21 the results were KCNQ1 act inactive, KCNK9 inh inactive, KCNQ1 block inactive, hERG protect -8.2, Kir21 block -0.17 and KCNK3 inh inactive.
Cn1c(Sc2ccc(Br)cc2)c(C=O)c2ccccc21 was read as KCNQ1 act inactive, KCNK9 inh -9.46*, KCNQ1 block inactive, hERG protect -13.2, Kir21 block 0.88, KCNK3 inh inactive, KCNK9 block conf 43.5%*, Kir21 sel 36.5%* and HEK293 Tl ctr 52.0%*.
`CC(NC(=O)[C@H](C)N1C(=O)N2CCc3c([nH]c4ccccc34)[C@@]2(C)C1=O)c1ccccc1` (stereo partly specified) gave KCNQ1 act inactive, KCNK9 inh inactive, KCNQ1 block inactive, hERG protect -11.9, Kir21 block 0.05 and KCNK3 inh inactive.
Screening CCCNC(=O)c1onc(CSc2ccccc2)c1C(=O)NCCC returned KCNQ1 act inactive, KCNK9 inh inactive, KCNQ1 block inactive, hERG protect -11.1, Kir21 block 0.29 and KCNK3 inh inactive.
For C=CCc1cc(C)ccc1OCCOCCC(C(=O)OCC)C(=O)OCC the results were KCNQ1 act inactive, KCNK9 inh inactive, KCNQ1 block inactive, hERG protect -13.2, Kir21 block -8.63*, KCNK3 inh inactive, KCNK9 block conf inactive, Kir21 sel inactive and HEK293 Tl ctr inactive.
Screening CCOC(=O)C1CCCN(Cc2cc(=O)oc3cc(C)c(C(C)C)cc23)C1 (stereo unspecified) returned KCNQ1 act inactive, KCNK9 inh -9.25*, KCNQ1 block inactive, hERG protect -11.3, Kir21 block -1.8, KCNK3 inh inactive, KCNK9 block conf 52.5%*, Kir21 sel inactive and HEK293 Tl ctr 42.5%*.
O=C(Nc1ccc(F)cc1)c1nc(S(=O)(=O)Cc2ccccc2)ncc1Cl was read as KCNQ1 act inactive, KCNK9 inh -8.97*, KCNQ1 block inactive, hERG protect -21.2, Kir21 block -1.24, KCNK3 inh inactive, KCNK9 block conf 47.0%*, Kir21 sel inactive and HEK293 Tl ctr inactive.

Screening data: PubChem BioAssay, Johns Hopkins Ion Channel Center
